What was measured:
Format in all cases: functional, cell-based
DU-145 = assay: Cytotoxicity against human androgen-independent DU145 cells assessed as inhibition of cell viability after 3 days by WST-1 cell proliferation assay; settings: DU-145, 72 h
How it was run: (§1)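 Human prostate cancer cells (LNCaP androgen-dependent; PC-3 and DU145 androgen-independent) were exposed to drug for 3 days, and viability was read by WST-1 proliferation assay. IC50 was taken as the drug concentration giving 50% inhibition of cell viability, reported as mean ± standard error of the mean.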

PC-3 = assay: Cytotoxicity against human androgen-independent PC3 cells assessed as cell cell viability after 3 days by WST-1 cell proliferation assay; settings: PC-3, 72 h; how it was run: as §1
LNCaP = assay: Cytotoxicity against human androgen-dependent LNCAP cells assessed as inhibition of cell viability after 3 days by WST-1 cell proliferation assay; settings: 72 h; how it was run: as §1

Structure (SMILES) | IC50 (DU-145) [µM] | IC50 (PC-3) [µM] | IC50 (LNCaP) [µM]
CCn1ccnc1/C=C/C(=O)/C=C/c1coc2ccccc2c1=O | 3 | 1.8 | 1
O=c1c(O)c(-c2ccc(O)c(O)c2)oc2cc(O)cc(O)c12 [QUERCETIN] | > 100 | > 100 | 45.5
CC(C)n1ccnc1/C=C/C(=O)/C=C/c1coc2ccccc2c1=O | 3.3 | 2.3 | 1.2
CCCn1ccnc1/C=C/C(=O)/C=C/c1coc2ccccc2c1=O | 4.6 | 2.4 | 2.1
COc1cc(/C=C/C(=O)CC(=O)/C=C/c2ccc(O)c(OC)c2)ccc1O [CURCUMIN] |  |  | 12.1
CCCCn1ccnc1/C=C/C(=O)/C=C/c1coc2ccccc2c1=O | 4.3 | 2 | 2
CCCCCn1ccnc1/C=C/C(=O)/C=C/c1coc2ccccc2c1=O | 2.7 | 2.1 | 1.8
CC(C)CCn1ccnc1/C=C/C(=O)/C=C/c1coc2ccccc2c1=O | 5.8 | 3.6 | 4
CCC(C)n1ccnc1/C=C/C(=O)/C=C/c1coc2ccccc2c1=O (configuration not stated) | 3.3 | 1.8 | 1.3
CCCC(C)n1ccnc1/C=C/C(=O)/C=C/c1coc2ccccc2c1=O (configuration not stated) | 1.4 | 3.2 | 3.9
CCC(CC)n1ccnc1/C=C/C(=O)/C=C/c1coc2ccccc2c1=O | 5.2 | 2.9 | 2.8
Cn1ccnc1/C=C/C(=O)/C=C/c1coc2ccccc2c1=O | 4.5 | 2.8 | 2.3
O=c1c(-c2ccc(O)cc2)coc2cc(O)cc(O)c12 [GENISTEIN] | > 100 | 68.6 | 37.4
